OXTR potentiator = potentiates the human oxytocin receptor response; P30559; 320,000 tested, 0.061% active; activation, % at 3 µM; CHO-OTR cells, Fluo-8 calcium fluorescence, potentiator mode; 0% = oxytocin EC15, 100% = EC100;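 active means activation above that plate's cutoff, the mean activation of tested compounds plus 3 SD, cut at about 6.6% in these data, passing the limit was not always enough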;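 further: 100% uses oxytocin at 75 nM as the full agonist control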
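Material: human OTR in CHO cells. Compound: 3.0 µM, one dose. Timing: compound 6 min at room temperature before oxytocin, 100 s read. Evaluation: % activation of max/min ratio relative to oxytocin controls. Replication: single well per compound, singlicate. Signal: Fluo-8 calcium dye fluorescence.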
TAAR1 agonist = human TAAR1 agonism; 360,000 tested, 0.99% active; Q96RJ0; activation, % at 3 µM; CHO RD-HGA16 TAAR1, Fluo-8 calcium fluorescence; vehicle wells 0%, saturating PEA agonist 100%;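 active means activation above the mean activation of all test compounds in the run plus 3 SD, cut at about 38% in these data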
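Test system: RD-HGA16 (CHO) cells co-expressing Gα16 and hTAAR1 | Doses: Single dose, 3 µM | Schedule: 17-24 h seeding, 75 min 37 °C dye, 30 min RT | Evaluation: % activation from peak over basal fluorescence ratio, DMSO-to-PEA scaled | Technique: Kinetic Fluo-8 calcium fluorescence | Benchmarks: Low control DMSO, high control PEA (EC100)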
V1aR counter = counter-screen for oxytocin receptor agonists: human V1a receptor agonists. 320,000 tested, 0.25% active. P37288. CHO-V1R cells, Fluo-8 calcium fluorescence, agonist mode; 0% DMSO, 100% 3 nM vasopressin. AID 2797. activation, % at 3 µM;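 active means activation above the mean activation of all tested compounds plus 3 SD, per screening run, cut at about 20% in these data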;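 further: signal is peak over basal fluorescence ratio across a 100 second FLIPR read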
Target sequence (P37288 whole entry, looked up): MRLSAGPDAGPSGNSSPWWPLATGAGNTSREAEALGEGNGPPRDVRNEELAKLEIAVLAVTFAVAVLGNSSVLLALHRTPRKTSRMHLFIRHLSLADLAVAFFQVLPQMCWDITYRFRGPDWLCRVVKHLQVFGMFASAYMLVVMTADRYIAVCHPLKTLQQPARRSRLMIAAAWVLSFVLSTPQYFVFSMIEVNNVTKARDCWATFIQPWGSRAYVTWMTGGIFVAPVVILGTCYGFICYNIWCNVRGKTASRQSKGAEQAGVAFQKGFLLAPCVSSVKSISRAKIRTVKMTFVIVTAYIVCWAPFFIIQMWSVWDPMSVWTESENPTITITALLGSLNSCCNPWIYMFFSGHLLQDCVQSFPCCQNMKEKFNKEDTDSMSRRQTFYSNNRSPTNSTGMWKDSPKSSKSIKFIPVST
TAAR1 antag = human TAAR1 antagonism | Q96RJ0 | CHO RD-HGA16 TAAR1, Fluo-8 calcium fluorescence, antagonist | inhibition, % at 3 µM | 360,000 tested, 1.5% active | AID 624466;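 active means inhibition above a per-plate cutoff, the mean inhibition of test compounds on that plate plus 3 SD, cut at about 49% in these data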;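 further: 0% = DMSO plus EC80 beta-PEA response and 100% = DMSO alone without agonist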
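Test system: RD-HGA16 CHO cells with stable hTAAR1 and Gα16 / Probe or stimulus: EC80 β-phenethylamine stimulus / Times: seeding 17-24 h prior, 75-min 37 °C, 30-min RT dye loading / Detection: Fluo-8 calcium-sensitive fluorescence / Read-out basis: % inhibition scaled between DMSO and EC80 PEA controls / Repeats: singlicate, one well per test compound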
OXTR ag = activates the human oxytocin receptor; activation, % at 3 µM; 320,000 tested, 0.32% active; CHO-OTR cells, Fluo-8 calcium fluorescence; normalized: DMSO 0%, oxytocin 100%; AID 2435;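 active means activation above the mean of all tested compounds plus 3 SD, cutoff set per screening run, cut at about 20% in these data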;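 further: peak over basal fluorescence ratio from a 100 s FLIPR kinetic read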
Starred values were filed as active, the others as inactive; · = no result given. Hits are enriched below; roughly 2.3% of the tested compounds scored in any of these assays.

SMILES	OXTR potentiator	TAAR1 agonist	V1aR counter	TAAR1 antag	OXTR ag
COc1ccc(C(c2nnnn2-c2c(C)cccc2C)N2CCN(C/C=C/c3ccccc3)CC2)cc1 (stereo not drawn)	·	-1	·	5	·
O=c1oc2ccc(C#CC3(O)CCCCC3)cc2cc1-n1cc(-c2ccccn2)nn1	0	18	3	52*	1
OC1(c2cccc(C(F)(F)F)c2)CCN(c2ncnc3c2[nH]c2ccc(F)cc23)CC1	·	13	·	60*	·
O=C(NCc1ccncc1)C(=O)Nc1nc(C23CC4CC(CC(C4)C2)C3)cs1	-8	12	5	50*	1
COc1ccc(CN(C(=O)CSc2nnc(-c3c[nH]c4ccccc34)o2)c2ccc(F)cc2)cc1OC	-15	26	2	82*	2
CC1OC(CC(=O)O)CC2=C1C(=O)c1c(O)cccc1C2=O (stereo not drawn)	·	83*	·	63*	·
Cc1ccc(NC(=O)/C=C/c2ccc(S(=O)(=O)N3CCOCC3)cc2)cc1S(=O)(=O)N(C)C	·	22	·	66*	·
CCN(CCn1cccn1)C(=O)CC1C(=O)NCCN1CC1CCCCC1 (stereo not drawn)	-6	3	0	27	0
COC(=O)[C@]12CCCCC=C1N(Cc1ccc(Cl)cc1Cl)C(=O)[C@H](CC(=O)NCC1CCCCC1)C2	·	-1	·	2	·
COC(=O)[C@H](Cc1ccccc1)NC(=O)/C=C/[C@H]1O[C@@H](n2cc(C)c(=O)[nH]c2=O)C[C@@H]1O	·	2	·	-5	·
O=C(Nc1cccc(C(=O)NC2CC2)c1)c1ccc(Cl)c(S(=O)(=O)N2CCOCC2)c1	-6	17	1	32	0
Cc1ccc(-c2cc(C(=O)N3CCN(c4ncccn4)CC3)c3cc(Br)ccc3n2)o1	-4	24	0	59*	0
CCCCCCC(=O)N(O)C1CC(=O)N(c2ccc(F)cc2)C1=O (stereo not drawn)	-14	0	0	-9	-1
CN(C)CCN(C(=O)/C=C/c1cccs1)c1nc2ccc(Br)cc2s1	-1	6	2	56*	4
CCC(C)N=CC1=C(O)CC(c2ccccc2)CC1=O (stereo not drawn)	2	1	0	14	-1
CC(C)(C)OC(=O)NCc1ccc(CNC(=O)c2nc[nH]c2C(=O)NCc2ccc(CNC(=O)OC(C)(C)C)cc2)cc1	-8	8	1	43	0
Cc1[nH]n(-c2ccccc2)c(=O)c1N=Nc1ccccc1O	·	14	·	36	·
CCCCCCSc1cc(-c2nc3cc(C)ccn3c2NCCCC)ccc1OC	-2	2	0	16	-1
Cc1ccc(NC(=O)COC(=O)c2cccc(S(=O)(=O)N3CCCCCC3)c2)cc1	·	4	·	18	·
COc1cc(CC(=O)OCC(=O)Nc2ccc(N(C)C)cc2)cc(OC)c1OC	2	2	2	-17	2
O=C(CCc1nc(-c2ccccc2F)no1)Nc1ccc(Oc2ccccc2)cc1	-22	12	7	54*	5
C/C(=N\NC(=O)COc1ccccc1-c1ccccc1)c1ccc(O)cc1O	-4	-1	0	50*	-1
O=C(COC(=O)c1cc(=O)[nH]c2ccccc12)Nc1nc(-c2ccccc2)cs1	11	7	2	50*	0
C=CCNc1nc(NCCCN2CCCC2=O)c2sc(-c3ccccc3)cc2n1	·	2	·	-4	·
CC(C)[C@H](NC(=O)c1ccc(Cl)c(Cl)c1)C(=O)N1CCC[C@H]1C(=O)NCc1ccccc1	·	2	·	-19	·
SMILES	OXTR potentiator	TAAR1 agonist	V1aR counter	TAAR1 antag	OXTR ag
COc1ccc(OC)c(-c2cc(C3CCN(c4cc(Cl)nc(N)n4)CC3)[nH]n2)c1	-8	23	15	56*	12
C[C@@H]1CN([C@@H](C)CO)C(=O)CCCn2nncc2CO[C@H]1CN(C)C(=O)Nc1ccc(N2CCN(C)CC2)cc1	·	2	·	-2	·
Cc1cccc(N2CCN(C(=O)C3CCN(S(=O)(=O)c4cccc5nsnc45)CC3)CC2C)c1 (stereo not drawn)	-18	21	17	60*	5
COc1ccc(Cl)cc1NC(=O)c1nnn(CC(=O)Nc2ccc(C)c(C)c2)c1N	-5	5	0	-27	2
CCOc1cc(/C=C2\NC(=S)N(c3c(C)n(C)n(-c4ccccc4)c3=O)C2=O)ccc1O	-7	6	2	-18	1
Clc1ccc(Cn2ncc3c(N4CCCCC4)ncnc32)c(Cl)c1	-12	36	0	78*	0
O=C(O)c1cc(Cl)ccc1-c1ccc(/C=C/c2cc(C(F)(F)F)[nH]c(=O)n2)o1	-8	67*	17	9	14
Cc1ccccc1C1c2[nH]c3ccccc3c2C[C@H]2C(=O)N(c3ccccc3C(=O)NCCN3CCOCC3)C(=O)N12 (stereo partly drawn)	-9	9	3	50*	4
CCC1C/C(=C\c2cc(OC)c(OC)cc2OC)C(=O)/C(=C/c2cc(OC)c(OC)cc2OC)C1 (stereo not drawn)	-16	·	3	·	1
COc1ccc(C2=Nc3ccccc3C2(O)CCN2C(=O)c3ccccc3C2=O)cc1 (stereo not drawn)	·	8	·	35	·
O=C(CCN1CCOCC1)c1ccc2c(c1)OCCO2	-2	19	2	6	0
Oc1ccc(/C=N/Nc2ccnc3cc(Cl)ccc23)c(O)c1	0	44*	3	-24	3
CCC(c1nnnn1Cc1ccco1)N1CCN(C(=O)c2ccco2)CC1 (stereo not drawn)	-13	7	0	10	0
CCOC(=O)[C@]12CCCC=C1N(CCc1ccc(OC)c(OC)c1)C(=O)[C@H](CC(=O)NCCc1ccccc1OC)C2	·	46*	·	3	·
O=S(=O)(c1ccc(NC(=S)NCc2ccc(F)cc2)cc1)N1CCOCC1	-9	44*	20	27	9
COc1ccc(C(C#N)c2nc3ccccc3nc2Cl)cc1 (stereo not drawn)	·	1	·	-3	·
CCOC(=O)N1CCN(C(=O)C[C@H]2C[C@@]3(C(=O)OC)C(=C[C@H](C(C)(C)C)O[C@@H]3C)N(CCC3=CCCCC3)C2=O)CC1	·	-3	·	-64	·
COC(=O)c1ccc2c(=O)n(CC3CCCO3)c(SCC(=O)Nc3ccccc3OC)nc2c1 (stereo not drawn)	-3	2	-2	51*	-1
CC(C)(C)c1ccc(NC(=O)Nc2ccc(F)cc2)cc1	-14	12	11	94*	9
CCN=C(NCC)SC1CC(=O)N(c2cccc(OC)c2)C1=O (stereo not drawn)	-5	23	4	55*	0
Cc1cccc(N2CCN(C(=O)C3CCN(c4nnc(-n5cccc5)s4)CC3)CC2C)c1 (stereo not drawn)	-7	7	5	49*	-1
O=C(Nc1ccc(S(=O)(=O)N2CCCCC2)cc1)c1ccncc1	-18	11	5	0	4
Nc1nnc(CCCCCc2nnc(N)s2)s1	0	8	0	1	1
COc1ccc(Cc2nnc(NC(=O)CSc3ccccc3)s2)cc1OC	-9	50*	9	1	7

From PubChem
